In ChEMBL document CHEMBL4145611, “Discovery of Marinoquinolines as Potent and Fast-Acting Plasmodium falciparum Inhibitors with in Vivo Activity” (J Med Chem, 2018):
Calls of active or inactive are those of the source. The calls are words filed in the database; no cut-off is given here.

Assays:
Plasmodium berghei [1] = assay: Antiplasmodial activity against Plasmodium berghei NK65 infected in Swiss mouse assessed as reduction in parasitemia at 50 mg/kg, po administered via gavage for 3 consecutive days post infection measured on day 7 post infection relative to control; assay type: functional; set-up: scale not given: the % may be the effect or the level left
Summary of the method: (§1)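 P. berghei NK65 suppressive test: adult Swiss outbred mice (20±2 g) inoculated ip with 1×10^5 infected red cells, randomized to groups, dosed daily for three days by oral gavage or ip injection with test compound at 50 mg/kg in 3% (v/v) DMSO; CQ 20 mg/kg and vehicle groups in parallel. Giemsa-stained tail-blood smears on days 5, 7, 9; inhibition = [(C−T)/C]×100 versus untreated control.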

[2] = Therapeutic index, ratio of EC50 for human HepG2 cells to IC50 for chloroquine-sensitive blood parasite forms of Plasmodium falciparum 3D7; assay type: toxicity; settings: read-out: TI
Plasmodium falciparum [3] = assay: Antiplasmodial activity against chloroquine-sensitive trophozoite form of Plasmodium falciparum 3D7 infected in RBC after 72 hrs by SYBR green assay; assay type: functional, organism-based; settings: 3D7, Erythrocyte
Summary of the method: (§2)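 Sorbitol-synchronized 3D7 cultures of each stage (or asynchronous) diluted to 0.5% parasitemia, 2% hematocrit, exposed to graded compound concentrations (0.05% DMSO) for 72 h in triplicate. Read-out: lysis buffer (20 mM Tris pH 7.5, 5 mM EDTA, 0.008% saponin, 0.08% Triton X-100) with SYBR green I 1:20000, fluorescence 485/535 nm, uninfected erythrocytes as background; IC50 by curve fitting versus drug-free growth.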

HepG2 = assay: Cytotoxicity against human HepG2 cells assessed as reduction in cell viability after 24 hrs by MTT assay; assay type: cell-based; settings: HepG2, 24 h
Summary of the method: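 HepG2 cells in RPMI-1640 with 10% heat-inactivated serum, seeded 5×10^3 per well, allowed to adhere 18 h at 37 °C, then exposed to compound (400–6.2 µM) for 24 h at 37 °C, 5% CO2. MTT (5 mg/mL) for 3 h, formazan dissolved in DMSO, absorbance 570 nm with 630 nm background; viability as percent of untreated control.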

Plasmodium berghei [4] = assay: Antiplasmodial activity against Plasmodium berghei NK65 infected in Swiss mouse assessed as reduction in parasitemia at 50 mg/kg, po administered via gavage for 3 consecutive days post infection measured on day 5 post infection relative to control; assay type: functional; set-up: scale not given: the % may be the effect or the level left; summary of the method: as §1
Plasmodium berghei [5] = assay: Antiplasmodial activity against Plasmodium berghei NK65 infected in Swiss mouse assessed as reduction in parasitemia at 50 mg/kg, po administered via gavage for 3 consecutive days post infection measured on day 9 post infection relative to control; assay type: functional; set-up: scale not given: the % may be the effect or the level left; summary of the method: as §1
Plasmodium berghei [6] = assay: Antiplasmodial activity against Plasmodium berghei NK65 infected in Swiss mouse assessed as mouse survival at 50 mg/kg, po administered for 3 consecutive days post infection measured on day 9 post infection (reference value: 19 +/- 5 days); assay type: functional
Plasmodium falciparum [7] = assay: Antiplasmodial activity against chloroquine-sensitive ring form of Plasmodium falciparum 3D7 infected in RBC after 72 hrs by SYBR green assay; assay type: functional, organism-based; settings: 3D7, Erythrocyte; summary of the method: as §2
Plasmodium falciparum [8] = assay: Antiplasmodial activity against chloroquine-sensitive blood parasite forms of Plasmodium falciparum 3D7 infected in RBC by SYBR green assay; assay type: functional, organism-based; settings: 3D7, Erythrocyte, read-out: IC50
Summary of the method: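 3D7 blood-stage cultures, sorbitol-synchronized twice beforehand, used at 5-10% parasitemia with >80% rings, diluted to 0.5% parasitemia and 2% hematocrit with graded compound (0.05% DMSO), triplicate; artesunate and chloroquine controls. SYBR green I lysis-buffer fluorescence at 485/535 nm; IC50 from curve fit relative to drug-free medium.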

[9] = Metabolic stability in rat liver microsomes assessed as compound remaining at 4 uM after 30 mins in presence of NADPH by HPLC analysis; assay type: ADME, microsome; settings: read-out: Stability
Summary of the method: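 Rat pooled liver microsomes (final 2 mg/mL protein) in 0.1 M phosphate buffer pH 7.4 with 30 mM MgCl2 and 10 mM NADPH; compounds at 4 µM final; verapamil 0.1 mM positive control. Reactions quenched with ice-cold acetonitrile at set times; parent remaining measured by LC-MS/MS; first-order depletion rate used to derive half-life.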

Plasmodium falciparum [10] = assay: Antiplasmodial activity against chloroquine-sensitive asynchronous form of Plasmodium falciparum 3D7 infected in RBC after 72 hrs by SYBR green assay; assay type: functional, organism-based; settings: 3D7, Erythrocyte; summary of the method: as §2
Plasmodium falciparum [11] = assay: Antiplasmodial activity against early ring stage form of Plasmodium falciparum assessed as induction of alterations in parasite morphology at 10 times IC50 concentration after 8 to 16 hrs by microscopic analysis; assay type: functional, organism-based
Plasmodium falciparum [12] = assay: Antiplasmodial activity against chloroquine-sensitive schizont form of Plasmodium falciparum 3D7 infected in RBC after 72 hrs by SYBR green assay; assay type: functional, organism-based; settings: 3D7, Erythrocyte; summary of the method: as §2
Mus musculus [13] = assay: Toxicity in Swiss mouse assessed as effect on body weight at 1000 mg/kg, ip measured after 30 days; assay type: organism-based; settings: in vivo, 720 h
Summary of the method: (§3)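 Single 1000 mg/kg dose given to mice by gavage or ip injection, 3 mice per group. Survival and body weight followed against untreated controls over 30 days of observation.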

Mus musculus [14] = assay: Toxicity in Swiss mouse assessed as survival at 1000 mg/kg, ip measured up to 30 days; assay type: organism-based; settings: in vivo, 720 h; summary of the method: as §3

Row | Compound | Activity (Plasmodium berghei [1]) [%] | selectivity ratio [2] | IC50 (Plasmodium falciparum [3]) [nM] | EC50 (HepG2) [nM] | Activity (Plasmodium berghei [4]) [%] | Activity (Plasmodium berghei [5]) [%] | Survival (Plasmodium berghei [6]) [days] | IC50 (Plasmodium falciparum [7]) [nM] | IC50 (Plasmodium falciparum [8]) [nM] | remaining at 0.5 h, 4 µM [9] [%] | IC50 (Plasmodium falciparum [10]) [nM] | Activity (Plasmodium falciparum [11]) | IC50 (Plasmodium falciparum [12]) [nM] | Activity (Mus musculus [13]) | Activity (Mus musculus [14])
1 | COc1ccc2c(c1)nc(CC(C)C)c1[nH]ccc12 | 0 | > 70 | 420 | 35000 | 0 | 0 | 23 | 500 | 500 | 24 | 420 | Active | 400 | – | –
2 | COc1ccc2c(c1)nc(-c1ccc(Cl)cc1)c1[nH]ccc12 | 0 | > 417 | 380 | > 250000 | 0 | 0 | 22 | 600 | 600 | 15 | 460 | Active | 500 | Non-Toxic | Non-Toxic
